Assay results as given in publication PMC6925959 (Journal of medicinal chemistry, 2019).
Entries after “also recorded” stand apart in the source; their conditions may differ. Like-named read-outs stand apart in the source and are kept apart here.

Columns and labels:
tubulin = assay: Inhibition of [3H]colchicine binding to tubulin; conditions: 1.0 µM tubulin, 5.0 µM [3H]colchicine
[1] = test system: PC3-DAB2IP-luc human prostate tumor xenograft; assay: In vivo vascular disruption by dynamic bioluminescence imaging; design: species or system rat
Summary of the method: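 Three male […] rats (about 6 weeks old, 100-120 g) carried s.c. right-thigh PC3-DAB2IP-luc tumors (5 X 10⁵ cells in 30% Matrigel), treated once tumors reached ≥1 cm diameter. Prodrug in saline was given IP as single or sequential doses, with CA4P IP as control. Under 3% isoflurane, 120 mg/kg D-luciferin was injected s.c. in the neck, fresh at each session. Tumor-ROI light emission was imaged over about 30 min at baseline, 4 h and 24 h.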

tumor vasculature = conditions: 30 mg/kg, rats; cited from earlier work
[2] = test system: purified bovine brain tubulin; assay: Inhibition of tubulin polymerization; format: biochemical; conditions: cell-free assay
[3] = test system: SK-OV-3 (ovarian) cancer cell line; assay: SRB growth inhibition assay, SK-OV-3; format: cell-based; conditions: Homo sapiens, SK-OV-3, 48 h, read-out: GI50 (μM) SRB assay SK-OV-3
[4] = test system: DU-145 (prostate) cancer cell line; assay: SRB growth inhibition assay, DU-145; format: cell-based, human; conditions: read-out: GI50 (μM) SRB assay DU-145
[5] = test system: NCI-H460 (lung) cancer cell line; assay: SRB growth inhibition assay, NCI-H460; format: cell-based, human; conditions: read-out: GI50 (μM) SRB assay NCI-H460

COc1ccc(/C=C\c2cc(OC)c(OC)c(OC)c2)cc1O [CA4, combretastatin A-4, reference compound]
% Inhibition of colchicine binding ± SD (tubulin; compound at 1 μM): 84 ± 3%

COc1ccc(/C=C\c2cc(OC)c(OC)c(OC)c2)cc1OP(=O)([O-])[O-].[Na+].[Na+] [CA4P, combretastatin A-4 phosphate, reference compound]
Extent and longevity of diminished BLI signal compared with 40 mg/kg 69 ([1]; 30 mg/kg IP, rat): very similar effect | Vascular shutdown (tumor vasculature): extensive vascular shutdown

COCCOCCOc1c(OC)ccc2c1CCCC=C2c1cc(OC)c(OC)c(OC)c1 [Compound 8, 3-Methoxy-4-(2-(2-methoxyethoxy)ethoxy)-9-(3,4,5-trimethoxyphenyl)-6,7-dihydro-5H-benzo[7]annulene]
Inhibition of tubulin polymerization (in words) [2]: loss of inhibitory activity

COc1cc(C2=CCCCc3c2ccc(OC)c3OCCO)cc(OC)c1OC [Compound 11, 2-((3-Methoxy-9-(3,4,5-trimethoxyphenyl)-6,7-dihydro-5H-benzo[7]annulen-4-yl)oxy)ethan-1-ol]
Inhibition of tubulin polymerization (in words) [2]: loss of inhibitory activity

COc1ccc2c(c1O)CCCC(O)C2(O)c1cc(OC)c(OC)c(OC)c1 (stereo not drawn) [Compound 15, 2-Methoxy-5-(3,4,5-trimethoxyphenyl)-6,7,8,9-tetrahydro-5H-benzo[7]annulene-1,5,6-triol]
% Inhibition of colchicine binding ± SD (tubulin; compound at 5 μM): 0 (5 μM) %

COc1ccc2c(c1CO)CCCC=C2c1cc(OC)c(OC)c(OC)c1 [Compound 28, (3-Methoxy-9-(3,4,5-trimethoxyphenyl)-6,7-dihydro-5H-benzo[7]annulen-4-yl)methanol]
GI50 [3]: 40.3 nM

COc1cc(C2(O)C=CCCc3c2ccc(OC)c3OC)cc(OC)c1OC (stereo not drawn) [Compound 56, 1,2-Dimethoxy-5-(3,4,5-trimethoxyphenyl)-8,9-dihydro-5H-benzo[7]annulen-5-ol]
Inhibition of tubulin polymerization (in words) [2]: lack of tubulin activity | % Inhibition of colchicine binding ± SD (tubulin; compound at 5 μM): 0 (5 μM) %

COc1cc(C2CCc3c(ccc(OC)c3OC)C(=O)C2)cc(OC)c1OC (stereo not drawn) [Compound 57, 1,2-Dimethoxy-7-(3,4,5-trimethoxyphenyl)-6,7,8,9-tetrahydro-5H-benzo[7]annulen-5-one]
Inhibition of tubulin polymerization (in words) [2]: lack of activity | % Inhibition of colchicine binding ± SD (tubulin; compound at 5 μM): 0 (5 μM) %

COc1ccc2c(c1O)CC=CC=C2c1cc(OC)c(OC)c(OC)c1 [Compound 68, 3-Methoxy-9-(3,4,5-trimethoxyphenyl)-5H-benzo[7]annulen-4-ol]
GI50 ([4]; Homo sapiens, DU-145, 48 h): 97.6 nM | GI50 [3]: 6.9 nM

COc1cc(C2=CC=CCc3c2ccc(OC)c3OP(=O)([O-])[O-])cc(OC)c1OC.[Na+].[Na+] [Compound 69, Sodium 3-methoxy-9-(3,4,5-trimethoxyphenyl)-5H-benzo[7]annulen-4-yl phosphate]
Change in BLI light emission / vascular perturbation ([1]; 10 mg/kg IP, rat): minimal change in light emission; also recorded: no vascular perturbation | Recovery of BLI signal ([1]; 40 mg/kg IP, 24 h, rat): substantial recovery | Appearance of the rats ([1]; 40 mg/kg IP, 48 h): appeared healthy | Tolerability ([1]; 80 mg/kg IP, rat): well tolerated | Vascular disruption at the higher dose ([1]; 80 mg/kg IP, rat, compared with 40 mg/kg): did not show additional vascular disruption | Inhibition of tubulin polymerization (in words) [2]: inactive | GI50 ([4]; Homo sapiens, DU-145, 48 h): 23.9 nM | GI50 [3]: 15.3 nM

COc1ccc2c(c1O)CCCC=C2c1cc(OC)c(OC)c(OC)c1 [KGP18, 3-Methoxy-9-(3,4,5-trimethoxyphenyl)-6,7-dihydro-5H-benzo[7]annulen-4-ol, reference compound]
GI50 ([5]; Homo sapiens, NCI-H460, 48 h): 0.0418 nM | GI50 ([4]; Homo sapiens, DU-145, 48 h): 0.0249 nM | GI50 [3]: 0.0543 nM

N-(1-hydroxy-2-methoxy-5-(3,4,5-trimethoxyphenyl)-6,7,8,9-tetrahydro-5H-benzo[7]annulen-7-yl)acetamide [Compound 49]
GI50 ([5]; NCI-H460, 48 h treatment): 334 nM | GI50 ([4]; DU-145, 48 h treatment): 1200 nM | % Inhibition of colchicine binding ± SD (tubulin; compound at 5 μM): 0.4 ± 0.6 (5 μM) %
